In article PMC7445463 (Diabetologia, 2020):

Columns and labels:
[1] = test system: Primary human retinal microvascular endothelial cells (ACBRI-181); assay: DMOG chemical hypoxia model; assay type: cell-based; conditions: DHA 50μM, AICAR 0.5mM; DMOG 400 μM 24h
How it was run: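 Primary human retinal microvascular endothelial cells (passage 6–8) grown in endothelial growth medium with 10% FBS. At 70% confluence, exposed 24 h to DMOG 400 μM with or without AICAR 0.5 mM or DHA 50 μM. HIF-1α, HIF-2α, VEGF, ZO-1 and vimentin assessed by immunofluorescence, plus a cell migration assay. AMPK activity by western blot.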

[2] = test system: Arrb2+/+ beta cells; assay: F-actin depolymerisation, phalloidin staining; assay type: cell-based, mouse; conditions: 1μmol/l
How it was run: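 F-actin depolymerisation assessed by Alexa Fluor 488-conjugated phalloidin staining. FAK phosphorylation assessed by immunofluorescence.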

[3] = test system: C2C12 murine myotubes; assay: ATPγS glucose uptake; assay type: cell-based; conditions: 100 μM
[4] = test system: adiponectin receptor; assay: HFD-fed DBA/2J mice with AdipoRon, 9 weeks; assay type: in vivo, mouse; conditions: HFD supplemented with AdipoRon
[5] = i.v. beta-hydroxybutyrate infusion crossover study, T2D; assay type: in vivo, human
[6] = test system: patients with type 2 diabetes and CKD; assay: CREDENCE acute eGFR decline; assay type: in vivo, human; conditions: week 3
[7] = CREDENCE trial; assay type: in vivo, human
[8] = 6 weeks
[9] = test system: Notch pathway; assay: PHA-activated co-cultures of obASCs and MNCs; assay type: cell-based, human; conditions: PHA-activated obASC/MNC co-cultures
How it was run: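 Human obese adipose-derived stem cells were co-cultured with mononuclear cells under phytohemagglutinin A activation, with or without the Notch inhibitor DAPT. Separately, the stem cells were transfected or not with Dner-targeting siRNA. Cytokine secretion into the medium was measured by ELISA, and expression by RT-qPCR.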

[10] = ACCORD trial, cardiovascular autonomic neuropathy; assay type: in vivo, human; conditions: 95%CI 0.78 - 1.07
[11] = test system: obese men without diabetes; assay: FLT-PET/MRI and pancreatic enzymes during liraglutide; assay type: in vivo, human
[12] = test system: human retinal endothelial cells (hRECs); assay: MGO exposure of human retinal endothelial cells; assay type: cell-based; conditions: 500μM, 72h
[13] = iv bolus of purified MGO in mice, immune cell numbers; assay type: in vivo, mouse
[14] = test system: Rev-erbα; assay: Rev-erbα agonist and antagonist in beta cells and human islets; assay type: cell-based
How it was run: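 Cells used were rat INS-1E, human EndoC-βH1 and human islets. Rev-erbα was modulated with agonist, antagonist or siRNA knock-down. Stress was glucotoxicity (INS-1E, EndoC-βH1) or cytokines (INS-1E, human islets). Glucose-induced insulin secretion was read by HTRF, apoptosis as cleaved caspase-3, and Rev-erbα protein by western blot.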

[15] = biological target: neprilysin (Mus musculus, UniProt Q61391); assay: Exogenous glucagon after sacubitril in mice; assay type: in vivo; conditions: 0.7 nmol/g; glucagon 96 ng/g; n=10
[16] = Intrajejunal metformin with or without bile exclusion or TCA, T2DM; assay type: in vivo, human; conditions: metformin with TCA 4 g supplementation; endogenous bile included
[17] = test system: differentiated adipocytes (wild type); assay: Adipocyte glucose uptake after dexamethasone; assay type: cell-based, human; conditions: 0.3 μM/24 h; WT cultures; n=6
[18] = test system: patients with type 2 diabetes; assay: Network meta-analysis of antidiabetic medications on blood pressure; parameters: species or system human
[19] = Brain insulin sensitivity by fMRI with intranasal insulin, prediabetes; assay type: in vivo, human; conditions: 25 mg qd, 8 weeks
[20] = Empagliflozin 24 weeks in T2DM and HFpEF; assay type: in vivo, human; conditions: after 24 weeks; baseline 126
[21] = db/db mice, empagliflozin alone or with linagliptin, 8 weeks; assay type: in vivo, mouse; conditions: 10 mg/kg (of each)
How it was run: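 Male 8-week-old db/db mice (BKS.Cg-Dock7m+/+Leprdb/J) received vehicle, SGLT2 inhibitor 10 mg/kg, or SGLT2 inhibitor plus DPP4 inhibitor (10 mg/kg each) for 8 weeks. Heterozygous db/+ mice served as non-diabetic controls. Plasma glucose, fructosamine, glycated albumin and urinary albumin-to-creatinine ratio were measured at weeks 0 and 8.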

[22] = HFD-induced obese mice, empagliflozin 8 weeks; assay type: in vivo, mouse; parameters: AUC glucose / AUC insulin: unit not given beside the values
[23] = CAROLINA trial; assay type: in vivo, human; conditions: 5 mg; regardless of age group
[24] = biological target: Piezo1 (Mus musculus, UniProt E2JF22); assay: In situ pancreas perfusion, insulin secretion
How it was run: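 Mice were β-cell-specific Piezo1 knockouts (RIP-Cre+Piezo1f/f). Insulin secretion was measured by in situ pancreas perfusion.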

[25] = biological target: Piezo1 (Homo sapiens, UniProt Q92508); assay: Ca2+ imaging in human β-cells; assay type: cell-based
How it was run: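 Human β-cells loaded for Ca2+ imaging. Amplitude of glucose-induced [Ca2+]i oscillations recorded with and without a Piezo1-inhibiting test compound.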

[26] = 4-week treatment of DIO mice, body weight loss; assay type: in vivo, mouse; conditions: s.c., 4 weeks, human equivalent doses
[27] = 1.5 mg once weekly; 95% CI 0.79, 0.99; cited from earlier work
[28] = EVOLVE study, insulin detemir in pregnancy; assay type: in vivo, human; conditions: 727 vs 730 women
How it was run: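 […] in women with pre-existing diabetes comparing the test basal insulin with another basal insulin. The primary endpoint was the number of women completing ≥22 weeks of gestation without major congenital malformations, perinatal death or neonatal death. It was analysed as crude and adjusted risk difference between treatment groups.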

[29] = biological target: neprilysin (Homo sapiens, UniProt P08473); assay: Mixed meal after single dose sacubitril/valsartan, healthy males; assay type: in vivo; conditions: 194 mg sacubitril / 206 mg valsartan single dose

Piezo1 (Mus musculus, UniProt E2JF22), sequence (E2JF22 whole entry, the tested form may be a part): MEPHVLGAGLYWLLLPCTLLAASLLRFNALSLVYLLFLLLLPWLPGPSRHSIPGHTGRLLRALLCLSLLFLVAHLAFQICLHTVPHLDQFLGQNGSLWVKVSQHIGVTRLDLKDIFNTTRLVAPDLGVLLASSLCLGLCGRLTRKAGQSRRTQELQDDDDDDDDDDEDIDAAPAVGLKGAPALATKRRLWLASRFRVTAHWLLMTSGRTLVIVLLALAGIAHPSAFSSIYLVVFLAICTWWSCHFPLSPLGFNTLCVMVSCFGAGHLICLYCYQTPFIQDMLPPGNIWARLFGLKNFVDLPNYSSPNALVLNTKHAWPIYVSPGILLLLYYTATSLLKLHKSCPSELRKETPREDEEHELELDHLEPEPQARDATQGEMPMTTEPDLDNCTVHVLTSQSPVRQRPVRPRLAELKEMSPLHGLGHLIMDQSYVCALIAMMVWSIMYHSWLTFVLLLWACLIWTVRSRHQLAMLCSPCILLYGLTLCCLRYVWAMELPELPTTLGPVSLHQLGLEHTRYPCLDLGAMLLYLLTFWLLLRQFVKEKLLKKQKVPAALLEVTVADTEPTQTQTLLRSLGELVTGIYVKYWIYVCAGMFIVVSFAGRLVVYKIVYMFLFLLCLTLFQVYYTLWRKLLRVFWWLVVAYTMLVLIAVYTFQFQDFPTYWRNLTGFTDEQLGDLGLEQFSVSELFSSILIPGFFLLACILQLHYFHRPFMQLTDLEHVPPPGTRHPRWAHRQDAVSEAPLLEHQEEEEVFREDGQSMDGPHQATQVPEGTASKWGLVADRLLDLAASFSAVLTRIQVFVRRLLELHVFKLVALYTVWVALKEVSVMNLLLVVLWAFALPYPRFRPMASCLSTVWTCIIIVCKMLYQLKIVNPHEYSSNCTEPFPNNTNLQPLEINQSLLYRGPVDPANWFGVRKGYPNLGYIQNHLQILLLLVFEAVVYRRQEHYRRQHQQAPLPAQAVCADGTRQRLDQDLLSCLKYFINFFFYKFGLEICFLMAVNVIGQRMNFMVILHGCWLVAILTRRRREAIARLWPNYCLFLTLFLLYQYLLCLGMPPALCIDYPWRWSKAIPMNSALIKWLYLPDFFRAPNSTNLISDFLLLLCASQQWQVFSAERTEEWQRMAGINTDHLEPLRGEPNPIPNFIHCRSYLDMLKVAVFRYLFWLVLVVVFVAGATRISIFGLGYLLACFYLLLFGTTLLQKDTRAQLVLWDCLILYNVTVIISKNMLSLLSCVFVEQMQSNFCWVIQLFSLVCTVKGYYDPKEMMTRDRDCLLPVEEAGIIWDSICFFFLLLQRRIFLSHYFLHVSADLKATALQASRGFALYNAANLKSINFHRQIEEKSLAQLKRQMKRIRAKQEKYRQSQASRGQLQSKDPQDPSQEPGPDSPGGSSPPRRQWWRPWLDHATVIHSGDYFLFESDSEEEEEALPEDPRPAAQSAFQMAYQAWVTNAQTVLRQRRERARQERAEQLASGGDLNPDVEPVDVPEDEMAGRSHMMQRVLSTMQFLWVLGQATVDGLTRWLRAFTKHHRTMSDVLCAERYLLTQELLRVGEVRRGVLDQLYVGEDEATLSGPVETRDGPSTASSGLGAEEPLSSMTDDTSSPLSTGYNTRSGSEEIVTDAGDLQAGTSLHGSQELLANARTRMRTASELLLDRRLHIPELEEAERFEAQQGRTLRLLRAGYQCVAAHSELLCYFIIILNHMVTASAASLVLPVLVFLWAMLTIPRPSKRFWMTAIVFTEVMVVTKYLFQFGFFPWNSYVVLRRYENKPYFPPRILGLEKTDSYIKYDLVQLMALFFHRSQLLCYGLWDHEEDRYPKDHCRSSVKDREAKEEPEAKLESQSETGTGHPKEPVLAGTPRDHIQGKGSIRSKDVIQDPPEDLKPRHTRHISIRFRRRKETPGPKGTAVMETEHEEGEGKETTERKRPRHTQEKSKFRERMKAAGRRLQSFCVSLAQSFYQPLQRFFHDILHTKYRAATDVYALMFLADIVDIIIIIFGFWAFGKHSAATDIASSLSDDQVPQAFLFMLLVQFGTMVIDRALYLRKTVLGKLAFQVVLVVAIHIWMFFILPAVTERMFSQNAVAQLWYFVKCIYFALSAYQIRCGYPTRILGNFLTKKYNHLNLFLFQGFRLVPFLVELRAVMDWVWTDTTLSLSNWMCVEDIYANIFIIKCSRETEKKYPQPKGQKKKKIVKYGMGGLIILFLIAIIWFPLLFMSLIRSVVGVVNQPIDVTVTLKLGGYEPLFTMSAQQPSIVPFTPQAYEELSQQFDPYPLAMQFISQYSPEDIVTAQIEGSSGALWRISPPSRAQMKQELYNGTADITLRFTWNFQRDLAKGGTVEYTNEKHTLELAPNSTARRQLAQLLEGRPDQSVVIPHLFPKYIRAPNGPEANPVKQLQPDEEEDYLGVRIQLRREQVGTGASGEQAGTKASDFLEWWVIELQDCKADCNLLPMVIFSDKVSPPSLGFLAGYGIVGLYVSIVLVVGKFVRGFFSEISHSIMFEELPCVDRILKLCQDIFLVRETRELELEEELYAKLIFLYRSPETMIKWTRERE
Piezo1 (Homo sapiens, UniProt Q92508), sequence (Q92508 whole entry): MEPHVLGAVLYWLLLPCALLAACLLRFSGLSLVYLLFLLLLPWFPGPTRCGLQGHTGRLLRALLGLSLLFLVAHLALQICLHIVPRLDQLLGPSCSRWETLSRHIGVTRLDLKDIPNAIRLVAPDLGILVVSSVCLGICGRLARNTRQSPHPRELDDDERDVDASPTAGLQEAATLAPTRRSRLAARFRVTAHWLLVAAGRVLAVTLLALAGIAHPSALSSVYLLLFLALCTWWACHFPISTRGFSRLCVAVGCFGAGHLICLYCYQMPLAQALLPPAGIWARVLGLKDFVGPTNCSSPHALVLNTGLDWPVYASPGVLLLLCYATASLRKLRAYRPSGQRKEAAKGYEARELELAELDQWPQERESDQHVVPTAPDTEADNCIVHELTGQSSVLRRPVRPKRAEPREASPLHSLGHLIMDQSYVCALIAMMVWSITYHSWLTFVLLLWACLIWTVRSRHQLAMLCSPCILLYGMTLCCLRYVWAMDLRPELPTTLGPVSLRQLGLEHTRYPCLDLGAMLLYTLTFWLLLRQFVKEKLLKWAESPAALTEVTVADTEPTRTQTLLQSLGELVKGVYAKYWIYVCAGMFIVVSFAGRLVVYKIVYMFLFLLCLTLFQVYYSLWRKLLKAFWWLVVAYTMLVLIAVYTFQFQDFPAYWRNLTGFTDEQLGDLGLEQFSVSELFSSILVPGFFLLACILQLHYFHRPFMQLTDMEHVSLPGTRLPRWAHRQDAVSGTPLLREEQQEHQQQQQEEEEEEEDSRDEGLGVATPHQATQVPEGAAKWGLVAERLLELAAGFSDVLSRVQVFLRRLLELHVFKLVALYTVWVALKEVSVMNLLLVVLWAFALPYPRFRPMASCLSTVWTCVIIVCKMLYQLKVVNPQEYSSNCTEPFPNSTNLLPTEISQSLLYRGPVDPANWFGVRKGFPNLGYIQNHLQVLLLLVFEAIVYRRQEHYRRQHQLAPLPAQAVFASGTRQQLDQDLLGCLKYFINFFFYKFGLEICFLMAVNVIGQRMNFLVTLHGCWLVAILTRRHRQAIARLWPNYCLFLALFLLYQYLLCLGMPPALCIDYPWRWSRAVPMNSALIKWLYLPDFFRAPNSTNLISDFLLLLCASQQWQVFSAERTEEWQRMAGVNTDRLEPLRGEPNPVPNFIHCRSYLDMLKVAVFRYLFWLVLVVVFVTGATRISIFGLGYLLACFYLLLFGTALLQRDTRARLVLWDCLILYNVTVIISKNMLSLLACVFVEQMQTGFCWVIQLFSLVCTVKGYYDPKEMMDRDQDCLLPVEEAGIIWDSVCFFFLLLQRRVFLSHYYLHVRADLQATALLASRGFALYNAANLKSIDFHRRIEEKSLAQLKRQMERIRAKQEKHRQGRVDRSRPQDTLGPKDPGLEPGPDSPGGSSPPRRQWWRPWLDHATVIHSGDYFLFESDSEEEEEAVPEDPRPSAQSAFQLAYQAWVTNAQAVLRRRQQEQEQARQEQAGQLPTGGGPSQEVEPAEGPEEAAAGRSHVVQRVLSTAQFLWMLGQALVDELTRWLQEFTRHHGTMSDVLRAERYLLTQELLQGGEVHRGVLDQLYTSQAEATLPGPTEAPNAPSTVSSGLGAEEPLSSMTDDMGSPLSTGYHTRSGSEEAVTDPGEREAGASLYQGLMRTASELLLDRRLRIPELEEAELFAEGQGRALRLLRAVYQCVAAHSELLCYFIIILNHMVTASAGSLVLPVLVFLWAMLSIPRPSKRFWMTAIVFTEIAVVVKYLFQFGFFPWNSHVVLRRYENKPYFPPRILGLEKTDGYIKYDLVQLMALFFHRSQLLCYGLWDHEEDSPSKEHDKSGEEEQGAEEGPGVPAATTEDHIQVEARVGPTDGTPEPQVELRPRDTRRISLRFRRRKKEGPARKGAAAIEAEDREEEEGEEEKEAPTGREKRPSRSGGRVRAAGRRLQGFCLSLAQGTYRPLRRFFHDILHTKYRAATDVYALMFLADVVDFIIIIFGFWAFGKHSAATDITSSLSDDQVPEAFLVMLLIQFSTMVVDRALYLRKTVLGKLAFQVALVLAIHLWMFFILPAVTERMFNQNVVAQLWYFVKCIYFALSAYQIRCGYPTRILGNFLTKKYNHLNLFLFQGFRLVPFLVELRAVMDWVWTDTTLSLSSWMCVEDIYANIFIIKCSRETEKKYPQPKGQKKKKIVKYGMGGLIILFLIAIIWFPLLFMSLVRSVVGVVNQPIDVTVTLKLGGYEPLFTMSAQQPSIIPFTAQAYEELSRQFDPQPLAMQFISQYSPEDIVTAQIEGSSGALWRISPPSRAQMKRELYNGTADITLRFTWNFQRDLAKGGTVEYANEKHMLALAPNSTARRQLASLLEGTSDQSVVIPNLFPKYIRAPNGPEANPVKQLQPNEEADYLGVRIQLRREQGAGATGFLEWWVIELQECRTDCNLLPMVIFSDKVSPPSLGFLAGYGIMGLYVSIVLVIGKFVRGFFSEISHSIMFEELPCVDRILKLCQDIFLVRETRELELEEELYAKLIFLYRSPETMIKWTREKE

NC(=O)c1ncn([C@@H]2O[C@H](COP(=O)(O)O)[C@@H](O)[C@H]2O)c1N [AICAR, 5-aminoimidazole-4-carboxamide ribonucleotide]
DMOG-induced abnormalities (HIF, VEGF, ZO-1, vimentin, migration) [1]: fully prevented

O=C1NC(=O)/C(=C/c2ccc3c(c2)OC(F)(F)O3)S1 [AS604850]
reduction of F-actin depolymerisation by GIP stimulation [2]: ~ 30%

Nc1ncnc2c1ncn2[C@@H]1O[C@H](CO[P@](=O)(O)O[P@](=O)(O)O[P@@](=O)(O)S)[C@@H](O)[C@H]1O [ATPγS]
glucose uptake [3]: increased glucose uptake

O=C(COc1ccc(C(=O)c2ccccc2)cc1)NC1CCN(Cc2ccccc2)CC1 [AdipoRon]
HFD-induced weight gain [4]: reduced

CC(O)CC(=O)O (stereo not drawn) [Beta-hydroxybutyrate, beta-hydroxybutyrate]
increase in heart rate vs placebo ([5]; n=17): 13.7 ± 1.2 bpm
beta-hydroxybutyrate levels during infusion ([5]; placebo 0.1 ± 0.6): 2.4 ± 0.6 mM

Cc1ccc([C@@H]2O[C@H](CO)[C@@H](O)[C@H](O)[C@H]2O)cc1Cc1ccc(-c2ccc(F)cc2)s1 [CANA, canagliflozin]
participants with >30% decline [6]: 4%
HHF alone HR vs placebo ([7]; 95% CI 0.47-0.80): 0.61
HHF/CV death HR vs placebo ([7]; 95% CI 0.57, 0.83, median 2.6 years): 0.69
reduction of risk of HHF/CV death ([7]; overall population): 31%

CCOc1ccc(Cc2cc([C@@H]3O[C@H](CO)[C@@H](O)[C@H](O)[C@H]3O)ccc2Cl)cc1 [DAPA, dapagliflozin]
hepatic uptake of fatty acids vs placebo ([8]; 10 mg/day): increased
plasma NT-proBNP levels [8]: unaffected

C[C@H](NC(=O)Cc1cc(F)cc(F)c1)C(=O)N[C@H](C(=O)OC(C)(C)C)c1ccccc1 [DAPT]
IL-17A secretion [9]: significantly inhibited

CC/C=C\C/C=C\C/C=C\C/C=C\C/C=C\C/C=C\CCC(=O)O [DHA, docosahexaenoic acid]
DMOG-induced abnormalities (HIF, VEGF, ZO-1, vimentin, migration) [1]: fully prevented

CC(C)OC(=O)C(C)(C)Oc1ccc(C(=O)c2ccc(Cl)cc2)cc1 [Fenofibrate]
CAN outcome OR [10]: 0.91

CCCCCCCCCCCCCCCC(=O)N[C@@H](CCC(=O)NCCCC[C@H](NC(=O)[C@H](C)NC(=O)[C@H](C)NC(=O)[C@H](CCC(N)=O)NC(=O)CNC(=O)[C@H](CCC(=O)O)NC(=O)[C@H](CC(C)C)NC(=O)[C@H](Cc1ccc(O)cc1)NC(=O)[C@H](CO)NC(=O)[C@H](CO)NC(=O)[C@@H](NC(=O)[C@H](CC(=O)O)NC(=O)[C@H](CO)NC(=O)[C@@H](NC(=O)[C@H](Cc1ccccc1)NC(=O)[C@@H](NC(=O)CNC(=O)[C@H](CCC(=O)O)NC(=O)[C@H](C)NC(=O)[C@@H](N)Cc1cnc[nH]1)[C@@H](C)O)[C@@H](C)O)C(C)C)C(=O)N[C@@H](CCC(=O)O)C(=O)N[C@@H](Cc1ccccc1)C(=O)N[C@H](C(=O)N[C@@H](C)C(=O)N[C@@H](Cc1c[nH]c2ccccc12)C(=O)N[C@@H](CC(C)C)C(=O)N[C@H](C(=O)N[C@@H](CCCNC(=N)N)C(=O)NCC(=O)N[C@@H](CCCNC(=N)N)C(=O)NCC(=O)O)C(C)C)[C@@H](C)CC)C(=O)O [Liraglutide]
change in mean FLT-uptake in pancreatic tissue ([11]; after four weeks): +0.08
change in pancreatic volume ([11]; baseline to six weeks, MRI): +0.2 cm^3
change in maximum FLT-uptake ([11]; titration period): +0.3

CC(=O)C=O [MGO, methylglyoxal]
impairment of tube formation capacity [12]: ~ 70%
impairment of cell migration ([12]; transwell assay): ~ 30%
increase of circulating neutrophils vs PBS ([13]; 25μg iv bolus, after 10 min): 7 fold
increase of hepatic neutrophils ([13]; 10 min post injection): 9 fold
decrease of CD11b expression in the aorta ([13]; after 10 min): 19.9 fold
macrophage numbers in the liver ([13]; after 72h, control 24.2±6.8): 35.7±6.5 macrophages per microscopic view

CCOC(=O)C1Cc2ccccc2CN1C(=O)c1ccc(SC)s1 (stereo not shown) [SR8278]
attenuation of beta-cell apoptosis ([14]; glucotoxicity or cytokines, antagonist or siRNA): ~ 30%

CCOC(=O)N1CCC(CN(Cc2ccc(Cl)cc2)Cc2ccc([N+](=O)[O-])s2)C1 (stereo not shown) [SR9009]
decrease of glucose-stimulated insulin secretion ([14]; INS-1E cells and human islets): 70%

CCOC(=O)[C@H](C)C[C@@H](Cc1ccc(-c2ccccc2)cc1)NC(=O)CCC(=O)O [Sacubitril, sacubitril]
increase of exogenous glucagon levels (iAUC0-60 min) [15]: 1.9 fold

C[C@H](CCC(=O)NCCS(=O)(=O)O)[C@H]1CC[C@H]2[C@@H]3[C@H](O)C[C@@H]4C[C@H](O)CC[C@]4(C)[C@H]3C[C@H](O)[C@]12C [TCA, taurocholic acid]
plasma glucose iAUC 0-180 min [16]: 568 ± 38 mmol·min/L

C[C@@H]1C[C@H]2[C@@H]3CCC4=CC(=O)C=C[C@]4(C)[C@@]3(F)[C@@H](O)C[C@]2(C)[C@@]1(O)C(=O)CO [dexamethasone]
reduction of basal and insulin-stimulated glucose uptake [17]: ~ 50%

OC[C@H]1O[C@@H](c2ccc(Cl)c(Cc3ccc(O[C@H]4CCOC4)cc3)c2)[C@H](O)[C@@H](O)[C@@H]1O [empagliflozin]
systolic blood pressure, empagliflozin vs dapagliflozin ([18]; CI -2.35 to -0.12): -1.24 mmHg
diastolic blood pressure, mean difference versus placebo ([18]; network meta-analysis): -1.73 mmHg
hypothalamic blood flow response to intranasal insulin [19]: significant insulin-induced decrease
left ventricular mass index (LVMI) [20]: 111,1 g/m2
plasma glucose, fructosamine, glycated albumin and UACR [21]: decreased
body weight ([22]; 10mg/kg, 8 weeks, HFD 49.5 ± 2.8): 41.2 ± 1.5 g
fat mass ([22]; HFD 17.6 ± 3.4): 10.7 ± 2.6 g
AUC insulin ([22]; HFD 9617± 242): 6263 ± 337
AUC glucose ([22]; HFD 38739± 1750): 27714 ± 1052

CC#CCn1c(N2CCC[C@@H](N)C2)nc2c1c(=O)n(Cc1nc(C)c3ccccc3n1)c(=O)n2C [linagliptin]
hypoglycaemia rates vs glimepiride [23]: significantly lower

Clc1cccc(Cl)c1CSc1nnc(-c2cnccn2)s1 [yoda1]
increase of insulin secretion ([24]; glucose alone almost 3-fold): ~ 7 fold

GsMTx4
reduction of amplitude of glucose-induced [Ca2+]i oscillations [25]: ~ 80%
reduction of insulin release [24]: > 30%

dulaglutide
body weight loss vs vehicle [26]: -2.5%
MACE-3 hazard ratio vs placebo [27]: 0.88

insulin detemir [IDet]
risk of major congenital malformations, perinatal or neonatal deaths vs other basal insulin [28]: not associated with excess risk

sacubitril / valsartan [sacubitril/valsartan]
increase of postprandial glucagon levels (iAUC0-240 min) [29]: 2.7 fold
